Assay outcomes: PubChem BioAssay, several laboratories
Ecoli rRNA inh: selective bacterial rRNA inhibition in E. coli. E. coli WT GFP vs humanized-ribosome RFP mutants, fluorescence, 24 h; active compounds read low; DMSO median 0, no signal -100. GFP signal change (wild-type ribosome), % (no concentration beside the values). hit rate 1.6% among 350,000;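 active = significant combined selectivity score with lowered wild-type GFP, culture density cut under 30%, mutant RFP and density less affected; inactive = any of these conditions unmet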
PglD DTNB: inhibitors of Campylobacter jejuni PglD acetyltransferase; purified PglD enzyme, DTNB colorimetric CoA detection; inhibition, % at 12.5 µM; hit rate 0.098% among 360,000; in the data active = inhibition above about 16%, passing the limit was not always enough
SUMO Mot1 rescue: SUMOylation pathway inhibition by Mot1-301 growth rescue. S. cerevisiae Mot1-301 growth rescue, ATP luminescence, 38.5C; percent above DMSO median, 100 means doubled. growth rescue, % at 18.8 µM. hit rate 1% among 320,000. AID 2716;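 active = every valid replicate shows activation above 250% relative to neutral control wells; inactive = the rest, any valid replicate at or below 250%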;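 also: OY570 slx delta 5 strain wells were the positive control but not used for scaling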
Cneo AK release: Cryptococcus neoformans lysis via adenylate kinase release. C. neoformans lysis, adenylate kinase release luminescence, 4 h; normalised: neutral wells 0, clomiphene wells 100. lysis activity, % at 15 µM. hit rate 0.2% among 360,000;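 active = mean lysis activity across replicates of at least 80%, whatever share of replicates individually reach that level; inactive = mean lysis activity below 80%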
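Schedule: static 4 h at 37 °C with compound, 1 h detection; system: C. neoformans cells; benchmarks: Clomiphene as positive control; buffer or medium: fresh YPD medium; measure: luminescence rise reflecting yeast cell lysis; measured by: luminescent adenylate kinase detection reagent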
CR mimetic SO: yeast age-related superoxide inhibition as caloric restriction mimetic; S. cerevisiae aged cells, superoxide DHE fluorescence; active compounds read low; superoxide response (% of plate mean), % at 10 µM; hit rate 0.18% among 330,000;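 active = superoxide response under a set limit, about three screen SD below normal, cut at about 65% in these data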;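 also: yeast aged for seven days with compound at 30 °C before DHE staining; 100% = average MFI of all compound-treated wells on the plate with controls excluded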
Superoxide pick: yeast aging superoxide inhibition, cherry pick confirmation; superoxide response (% of plate), % at 10 µM; S. cerevisiae aging, superoxide DHE fluorescence; active compounds read low; shares compounds with CR mimetic SO; hit rate 1% among 850;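 active = superoxide signal below 65% of the plate average of sample wells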;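 also: cells aged with compound for 7 days at 30 degrees C before staining; 100% equals mean DHE fluorescence of all compound wells on the plate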
DHE fluor count: counter-screen for compounds affecting DHE oxidation and fluorescence in yeast; 850 tested, under 10 active; AID 435000; fluorescence response, % at 10 µM; S. cerevisiae BY4741, flow cytometry; active compounds read low; shares compounds with CR mimetic SO;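 active = fluorescence response below 15%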;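 also: percent of the mean fluorescence averaged over all compound wells on the plate; lower means stronger quenching of DHE signal or ROS scavenging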
* marks the source's active call; other numbers are inactive results; x = no result given. The list is not random: actives were taken first. Their share in the collection is about 2.2%.

SMILES	Ecoli rRNA inh	PglD DTNB	SUMO Mot1 rescue	Cneo AK release	CR mimetic SO	Superoxide pick	DHE fluor count
C[C@@H]1CCCCO[C@@H](CN(C)C(=O)Nc2ccc3c(c2)OCO3)[C@@H](C)CN([C@@H](C)CO)C(=O)c2cc(NC(=O)Nc3ccc4c(c3)OCO4)ccc2O1	3	x	x	x	x	x	x
Cc1cccn2c(=O)c3cc(C(=O)NCc4ccco4)c(=N)n(C(C)C)c3nc12	x	-4	2	-1	64*	100	113
OCCN(CC#CCn1c2ccccc2c2ccccc21)CCO	-29*	x	299	x	106	87	105
CCCn1c(=O)c(C(=O)NNC(=O)c2ccc(Cl)cc2Cl)c(O)c2ccccc21	4	-1	-31	3	60*	107	105
COc1ccc(OCCNC(=O)c2ccccc2Cl)cc1	2	6	-12	0	64*	96	93
CC(=O)N1CCC(C(=O)Nc2cc(C)cc(C)c2)CC1	2	12	-37	2	61*	103	91
COc1nc(N(C)C)nc(N(C#N)CCOC(C)=O)n1	2	x	173	x	64*	113	104
CS(=O)(=O)N1CC2(C1)[C@@H](c1ccccc1)[C@@H](CO)N2CCC(F)(F)F	0	x	x	x	x	x	x
CC(C)(C)c1ccc(-n2ncc3c2CCCC3NC(=O)c2csnn2)cc1 (stereo not given)	8	2	-2	3	58*	101	104
COCC(C)Nc1ncnc2c1cnn2-c1ccc(Cl)cc1 (stereo not given)	x	-2	26	-3	107	89	93
COc1ccc(CCNC(=O)CCNS(=O)(=O)c2cccc(Cl)c2)cc1OC	5	x	9	x	59*	92	112
C#CCSc1nnc(-c2ccc(C)cc2)o1	x	-4	-11	-2	96	81	93
CCCn1c(=O)c(C(=O)NCc2ccc(OC)c(OC)c2)c(O)c2ccccc21	x	2	1	-7	63*	109	108
C[C@@H]1CN([C@@H](C)CO)C(=O)c2cc(NC(=O)Nc3cccc4ccccc34)ccc2O[C@@H](C)CCCCO[C@@H]1CN(C)S(=O)(=O)c1cn(C)cn1	-4	0	x	-4	x	x	x
COc1ccc(NC(=O)Nc2ccc3c(c2)C(=O)N([C@H](C)CO)C[C@@H](C)[C@H](CN(C)C(=O)NC2CCCCC2)OCCCC[C@H](C)O3)cc1	0	2	x	55	x	x	x
O=C(C[C@@H]1C[C@@H]2c3cc(NS(=O)(=O)c4ccc(F)cc4)ccc3O[C@@H]2[C@@H](CO)O1)NCc1cc(F)ccc1F	-9	0	x	22	x	x	x
N#C/C(=C/c1cccs1)c1nc2ccccc2[nH]1	x	x	8	x	60*	111	107
O=C1Nc2ccccc2/C1=C/c1ccccc1Cl	-56	-2	-8	-8	95	x	x
C[C@H]1CN([C@@H](C)CO)C(=O)c2cc(-c3cccc(C#N)c3)cnc2O[C@H]1CN(C)Cc1ccc(F)cc1	3	x	x	x	x	x	x
O=C(C[C@H]1C[C@@H]2c3cc(NC(=O)c4ccc5c(c4)OCO5)ccc3O[C@@H]2[C@@H](CO)O1)NCc1cccc(F)c1	-11	3	x	-22	x	x	x
C[C@H](CO)N1C[C@H](C)[C@H](CN(C)C(=O)Cc2ccccc2)OCCCC[C@H](C)Oc2ccc(NC(=O)CCC(F)(F)F)cc2C1=O	-2	-4	x	0	x	x	x
COc1ccc(NC(=O)N(C)C[C@@H]2OCCCC[C@@H](C)Oc3ccc(NC(=O)NC(C)C)cc3C(=O)N([C@@H](C)CO)C[C@H]2C)cc1	3	1	x	0	x	x	x
COc1ccc([N+](=O)[O-])cc1N(CC(O)CN(C)C)S(=O)(=O)c1ccccc1 (stereo not given)	-22	-5	0	-1	54*	105	111
CC1CCN(CCC(=O)Nc2ccc3c(c2)OCCO3)CC1	x	x	-21	x	63*	117	110
O=C(NCc1ccc(Cl)cc1)C1CCCN(c2cnccn2)C1 (stereo not given)	2	1	21	-5	65*	112	112
C=CCN1C(=O)[C@]2(O[C@H](CCn3cc(CCO)nn3)[C@@H]([Si](C)(C)c3ccc(OC)cc3)[C@@H]2C)c2cc(N3C(=O)c4cccc5cccc3c45)ccc21	x	0	x	55	x	x	x
C[C@H](CO)N1C[C@H](C)[C@@H](CN(C)CC2CCCCC2)Oc2ccc(NS(=O)(=O)c3ccc(F)cc3)cc2CC1=O	8	-2	x	11	x	x	x
Cc1cc(C)n2nc(-c3cccc(Br)c3)cc2n1	-5	-14	12	0	101	103	94
CC(=O)[C@@]1(O)CCC2C3CC[C@H]4C[C@@H](O)CC[C@]4(C)C3CC[C@@]21C (stereo not given in full)	2	-4	216	-5	105	104	103
